ChEMBL document CHEMBL1130097, “Synthesis and anti-HIV-1 activity of a series of 1-alkoxy-5-alkyl-6-(arylthio)uracils” (J Med Chem, 1997)
pEC50, pIC50: −log10 of the molar value.

Assays:
[1] = (§1) Selectivity Index measured as ratio of CC50 to that of EC50.; format: functional, CCRF-CEM
[2] = test system: Human immunodeficiency virus 1; experiment: Concentration required to achieve 50% protection of CEM-SS cells against the cytopathic effect of HIV-1.; format: functional, organism-based; settings: Human immunodeficiency virus 1, CEM-SS
CEM-SS [3] = experiment: Cytotoxic concentration required to reduce the viability of mock infected CEM-SS cells by 50%.; format: functional; settings: Homo sapiens
[4] = Selectivity Index measured as ratio of CC50 to that of EC50 in PBMCs; format: functional
Outline: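 HIV-1 (HTLV-IIIB) in PHA-stimulated PBMCs from healthy seronegative donors. Cells were infected at MOI 0.01 for 2 h, washed, then grown with compound in RPMI 1640 with IL-2 and 10% FBS at 37 °C. Cultures were split 1:2 with fresh compound on days 4 and 8. p24 was read by ELISA on day 12. Cytotoxicity was measured by [3H]thymidine incorporation. SI = CC50/EC50, means of two independent experiments in duplicate.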

[5] = Cytotoxic concentration for inhibition of HIV-1 replication in human peripheral Blood mononuclear cells.(PBMCs); format: functional
[6] = Effective concentration for inhibition of HIV-1 replication in human peripheral Blood mononuclear cells.(PBMCs); format: functional
Outline: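 PBMCs from healthy seronegative donors were isolated on Ficoll-Hypaque and stimulated 24 h with PHA (10 μg/mL). Cells at 1×10^6 cells/mL were infected with HIV-1 HTLV-IIIB at MOI 0.01, with 2-h adsorption followed by three washes. Culture was in RPMI 1640 with IL-2 (2 U/mL) and 10% FBS with compound at 37 °C, split 1:2 with fresh drug on days 4 and 8. On day 12, supernatant p24 was measured by ELISA in triplicate. […] Means of two independent experiments run in duplicate.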

CEM-SS [7] = experiment: Cytotoxic concentration required to reduce the viability of mock infected CEM-SS by 50%.; format: functional; settings: Homo sapiens
[8] = test system: Avian myeloblastosis virus; experiment: Inhibitory effect on recombinant AMV reverse transcriptase; format: functional
Outline: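 Recombinant RT (0.05 unit of HIV-1, AMV or Mo-MuLV) in 50 mM Tris-HCl pH 7.8, 50 mM KCl, 30 mM MgCl2, 1 mM DTT and 0.01% Triton X-100. Template poly r(A)d(T)12-18 (5.0 μg) with 0.5 μCi [3H]dTTP. Compound added in DMSO (final below 1%), 1 h at 37 °C. Reaction stopped with cold 20% TCA and precipitate counted. […] Means of at least three independent experiments run in duplicate.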

CEM-V [9] = experiment: Cytotoxic concentration required to reduce the viability of mock-infected CEM-V cells by 50%; format: functional; settings: Homo sapiens
[10] = as §1; format: functional
CEM-V [11] = experiment: Inhibition of HIV-1 replication in CEM-V cells; format: functional, cell-based; settings: Homo sapiens
[12] = test system: Avian myeloblastosis virus; experiment: Inhibitory effect on recombinant AMV reverse transcriptase (Avian Myeloblastosis Virus, AMV); format: functional
Outline: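 Recombinant RT (0.05 unit each of HIV-1, AMV or Mo-MuLV enzyme) in 50 mM Tris-HCl pH 7.8, 50 mM KCl, 30 mM MgCl2, 1 mM DTT, 0.01% Triton X-100, with poly r(A)d(T)12-18 template and [3H]dTTP. Compounds added from DMSO (final below 1%), 1 h at 37 °C. Stopped with cold 20% TCA; precipitate counted.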

CCRF-CEM [13] = experiment: Cytotoxic concentration for inhibition of […] replication in CEM cells.; format: functional; settings: Homo sapiens
CCRF-CEM [14] = experiment: Effective concentration for inhibition of […] replication in CEM cells.; format: functional, cell-based; settings: Homo sapiens

Structure (SMILES): CCCc1c(Sc2cc(C)cc(C)c2)n(OCc2ccccc2)c(=O)[nH]c1=O
- Selectivity index [1]: 11
- pEC50 [2]: 4.99
- CC50 (CEM-SS [3]): 114 µM

Structure (SMILES): CCCCOn1c(Sc2cc(C)cc(C)c2)c(C(C)C)c(=O)[nH]c1=O
- Selectivity index [1]: 71
- pEC50 [2]: 6.38
- CC50 (CEM-SS [3]): 30 µM

Structure (SMILES): Cc1cn([C@H]2C[C@H](N=[N+]=[N-])[C@@H](CO)O2)c(=O)[nH]c1=O [ZIDOVUDINE]
- Selectivity index [1]: >220
- Selectivity index [4]: 16556
- pEC50 [2]: 8.35
- CC50 [5]: 149 µM
- CC50 (CEM-SS [3]): > 1 µM
- pEC50 [6]: 8.05

Structure (SMILES): CCCOn1c(Sc2cc(C)cc(C)c2)c(C(C)C)c(=O)[nH]c1=O
- CC50 (CEM-SS [7]): 33 µM
- pIC50 [8]: < 4.00
- pEC50 [2]: 7.19
- CC50 [5]: 70 µM
- pEC50 [6]: 6.82

Structure (SMILES): Cc1cc(C)cc(Sc2c(C)c(=O)[nH]c(=O)n2OCCc2ccccc2)c1
- Selectivity index [1]: >39
- CC50 (CEM-SS [7]): > 121 µM
- pEC50 [2]: 5.51

Structure (SMILES): O=c1[nH]cnc2c1ncn2[C@H]1CC[C@@H](CO)O1 [DIDANOSINE]
- CC50 (CEM-V [9]): > 10 µM
- Selectivity index [10]: > 3.6
- pEC50 (CEM-V [11]): 5.55

Structure (SMILES): Cc1cc(C)cc(Sc2c(C3CC3)c(=O)[nH]c(=O)n2OCCc2ccccc2)c1
- Selectivity index [1]: 7.1
- pEC50 [2]: 5.22
- CC50 (CEM-SS [3]): 43 µM

Structure (SMILES): CCCOn1c(Sc2cccc(C)c2)c(C(C)C)c(=O)[nH]c1=O
- Selectivity index [1]: 41
- pEC50 [2]: 6.01
- CC50 (CEM-SS [3]): 40 µM

Structure (SMILES): CCCOn1c(Sc2cc(F)cc(F)c2)c(C(C)C)c(=O)[nH]c1=O
- Selectivity index [1]: >84
- pEC50 [2]: 5.62
- CC50 (CEM-SS [3]): > 200 µM

Structure (SMILES): Cc1cc(C)cc(Sc2c(C(C)C)c(=O)[nH]c(=O)n2OCCCO)c1
- Selectivity index [1]: 395
- pEC50 [2]: 6.72
- CC50 (CEM-SS [3]): 75 µM

Structure (SMILES): O=C(O)P(=O)(O)O [FOSCARNET SODIUM]
- pIC50 [12]: 5.03

Structure (SMILES): CCCOn1c(Sc2cccc(F)c2)c(C(C)C)c(=O)[nH]c1=O
- Selectivity index [1]: 38
- pEC50 [2]: 5.72
- CC50 (CEM-SS [3]): 72 µM

Structure (SMILES): CCCOn1c(Sc2cc(C)cc(C)c2)c(CC)c(=O)[nH]c1=O
- Selectivity index [1]: 154
- pEC50 [2]: 6.46
- CC50 (CEM-SS [3]): 54 µM

Structure (SMILES): CCCOn1c(Sc2cc(C)cc(C)c2)c(C2CC2)c(=O)[nH]c1=O
- Selectivity index [1]: 4.9
- pEC50 [2]: 5.21
- CC50 (CEM-SS [3]): 30 µM

Structure (SMILES): Cc1cc(C)cc(Sc2c(C(C)C)c(=O)[nH]c(=O)n2OCc2ccccc2)c1
- Selectivity index [1]: 2.8
- pEC50 [2]: 5.07
- CC50 (CEM-SS [3]): 24 µM

Structure (SMILES): CCCOn1c(Sc2ccccc2)c(C(C)C)c(=O)[nH]c1=O
- Selectivity index [1]: 11
- pEC50 [2]: 5.17
- CC50 (CEM-SS [3]): 75 µM

Structure (SMILES): CCCOn1c(Sc2ccccc2C)c(C(C)C)c(=O)[nH]c1=O
- Selectivity index [1]: 2.9
- pEC50 [2]: 4.86
- CC50 (CEM-SS [3]): 41 µM

Structure (SMILES): Cc1cc(C)cc(Sc2c(C(C)C)c(=O)[nH]c(=O)n2OCCOc2ccccc2)c1
- Selectivity index [1]: 35
- pEC50 [2]: 6.34
- CC50 (CEM-SS [3]): 16 µM

Structure (SMILES): CC(C)c1c(Sc2ccccc2)n(OCCCO)c(=O)[nH]c1=O
- Selectivity index [1]: 8.9
- pEC50 [2]: 4.72
- CC50 (CEM-SS [3]): 170 µM

Structure (SMILES): CCc1c(Sc2cc(C)cc(C)c2)n(OCCc2ccccc2)c(=O)[nH]c1=O
- Selectivity index [1]: 78
- pEC50 [2]: 6.34
- CC50 (CEM-SS [3]): 36 µM

Structure (SMILES): Cc1cc(C)cc(Sc2c(C3CC3)c(=O)[nH]c(=O)n2OCCCO)c1
- Selectivity index [1]: 8.5
- pEC50 [2]: 4.82
- CC50 (CEM-SS [3]): 128 µM

Structure (SMILES): CCc1c(Sc2cc(C)cc(C)c2)n(OCCCO)c(=O)[nH]c1=O
- Selectivity index [1]: 228
- pEC50 [2]: 6.27
- CC50 (CEM-SS [3]): 123 µM

Structure (SMILES): Cc1cc(C)cc(Sc2c(C3CC3)c(=O)[nH]c(=O)n2OCc2ccccc2)c1
- Selectivity index [1]: >13
- pEC50 [2]: 4.80
- CC50 (CEM-SS [3]): > 200 µM

Structure (SMILES): CCCOn1c(Sc2cc(C)cc(C)c2)c(CCC)c(=O)[nH]c1=O
- Selectivity index [1]: 18
- pEC50 [2]: 5.59
- CC50 (CEM-SS [3]): 45 µM

Structure (SMILES): Cc1cc(C)cc(Sc2c(C)c(=O)[nH]c(=O)n2OCCCO)c1
- Selectivity index [1]: 25
- pEC50 [2]: 5.26
- CC50 (CEM-SS [3]): 140 µM

Structure (SMILES): CCCc1c(Sc2cc(C)cc(C)c2)n(OCCc2ccccc2)c(=O)[nH]c1=O
- Selectivity index [1]: 41
- pEC50 [2]: 6.15
- CC50 (CEM-SS [3]): 29 µM

Structure (SMILES): CCCCOn1c(Sc2cc(C)cc(C)c2)c(CC)c(=O)[nH]c1=O
- Selectivity index [1]: 41
- pEC50 [2]: 6.01
- CC50 (CEM-SS [3]): 40 µM

Structure (SMILES): Cc1cc(C)cc(Sc2c(C(C)C)c(=O)[nH]c(=O)n2OCCc2ccccc2)c1
- Selectivity index [1]: 31
- pEC50 [2]: 6.31
- CC50 (CEM-SS [3]): 15 µM

Structure (SMILES): CCCc1c(Sc2cc(C)cc(C)c2)n(OCCCO)c(=O)[nH]c1=O
- Selectivity index [1]: 13
- pEC50 [2]: 5.09
- CC50 (CEM-SS [3]): 107 µM

Structure (SMILES): CCCOn1c(Sc2ccc(C)cc2)c(C(C)C)c(=O)[nH]c1=O
- CC50 (CEM-SS [7]): 69 µM

Structure (SMILES): Cc1c(Sc2ccccc2)n(COCCO)c(=O)[nH]c1=O [HEPT]
- CC50 (CCRF-CEM [13]): 400 µM
- Selectivity index [1]: 48
- pEC50 (CCRF-CEM [14]): 5.08

Structure (SMILES): Nc1ccn([C@H]2CC[C@@H](CO)O2)c(=O)n1 [ZALCITABINE]
- Selectivity index [1]: >53
- pEC50 [2]: 6.72
- CC50 (CEM-SS [3]): > 10 µM

Structure (SMILES): CC(C)c1c(Sc2cccc(F)c2)n(OCCCO)c(=O)[nH]c1=O
- CC50 (CEM-SS [3]): 3.4 µM

Structure (SMILES): Cc1cccc(CCOn2c(Sc3cc(C)cc(C)c3)c(C(C)C)c(=O)[nH]c2=O)c1
- Selectivity index [1]: 15
- pEC50 [2]: 6.08
- CC50 (CEM-SS [3]): 13 µM

Structure (SMILES): CCc1c(Sc2cc(C)cc(C)c2)n(OCc2ccccc2)c(=O)[nH]c1=O
- Selectivity index [1]: >35
- pEC50 [2]: 5.24
- CC50 (CEM-SS [3]): > 200 µM

Structure (SMILES): CCCOn1c(Sc2cc(C)cc(C)c2)c(C)c(=O)[nH]c1=O
- Selectivity index [1]: 69
- pEC50 [2]: 6.03
- CC50 (CEM-SS [3]): 64 µM

Structure (SMILES): CC(C)c1c(Sc2cc(F)cc(F)c2)n(OCCCO)c(=O)[nH]c1=O
- Selectivity index [1]: 20
- pEC50 [2]: 5.12
- CC50 (CEM-SS [3]): 150 µM

Structure (SMILES): COCCOn1c(Sc2cc(C)cc(C)c2)c(C(C)C)c(=O)[nH]c1=O
- Selectivity index [1]: 223
- pEC50 [2]: 6.37
- CC50 (CEM-SS [3]): 96 µM

Structure (SMILES): Cc1cccc(Sc2c(C(C)C)c(=O)[nH]c(=O)n2OCCCO)c1
- Selectivity index [1]: 28
- pEC50 [2]: 5.33
- CC50 (CEM-SS [3]): 118 µM

Structure (SMILES): CCc1c(Sc2cc(C)cc(C)c2)n(OCCOC)c(=O)[nH]c1=O
- Selectivity index [1]: 69
- pEC50 [2]: 5.71
- CC50 (CEM-SS [3]): 136 µM

Structure (SMILES): Cc1cc(C)cc(Sc2c(C)c(=O)[nH]c(=O)n2OCc2ccccc2)c1
- Selectivity index [1]: >20
- pEC50 [2]: 5.00
- CC50 (CEM-SS [3]): > 200 µM
